Experimental findings from ChEMBL document CHEMBL2010791, “3-Phenyl-5-isothiazole carboxamides with potent mGluR1 antagonist activity” (Bioorg Med Chem Lett, 2012) are described below.

For data set [1], the target named is Metabotropic glutamate receptor 1 (Homo sapiens, UniProt Q13255). Description: Allosteric antagonist activity at human recombinant mGluR1 expressed in AV12 cells assessed as intracellular calcium concentration using Fluo-3 dye by FLIPR assay. In kind it is functional, cell-based. Put shortly:
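Intracellular calcium read with Fluo-3 on a 96-channel FLIPR; peak fluorescence to glutamate at its EC90 with and without compound. Inhibition expressed as percent of assay window (EC90 glutamate response minus buffer); IC50 from 4-parameter logistic fit.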

In data set [2] the target is Metabotropic glutamate receptor 5 (Homo sapiens, UniProt P41594). As to the kind of experiment: Antagonist activity at human mGluR5. In kind it is functional.
Sequence of Metabotropic glutamate receptor 5 (P41594 whole entry): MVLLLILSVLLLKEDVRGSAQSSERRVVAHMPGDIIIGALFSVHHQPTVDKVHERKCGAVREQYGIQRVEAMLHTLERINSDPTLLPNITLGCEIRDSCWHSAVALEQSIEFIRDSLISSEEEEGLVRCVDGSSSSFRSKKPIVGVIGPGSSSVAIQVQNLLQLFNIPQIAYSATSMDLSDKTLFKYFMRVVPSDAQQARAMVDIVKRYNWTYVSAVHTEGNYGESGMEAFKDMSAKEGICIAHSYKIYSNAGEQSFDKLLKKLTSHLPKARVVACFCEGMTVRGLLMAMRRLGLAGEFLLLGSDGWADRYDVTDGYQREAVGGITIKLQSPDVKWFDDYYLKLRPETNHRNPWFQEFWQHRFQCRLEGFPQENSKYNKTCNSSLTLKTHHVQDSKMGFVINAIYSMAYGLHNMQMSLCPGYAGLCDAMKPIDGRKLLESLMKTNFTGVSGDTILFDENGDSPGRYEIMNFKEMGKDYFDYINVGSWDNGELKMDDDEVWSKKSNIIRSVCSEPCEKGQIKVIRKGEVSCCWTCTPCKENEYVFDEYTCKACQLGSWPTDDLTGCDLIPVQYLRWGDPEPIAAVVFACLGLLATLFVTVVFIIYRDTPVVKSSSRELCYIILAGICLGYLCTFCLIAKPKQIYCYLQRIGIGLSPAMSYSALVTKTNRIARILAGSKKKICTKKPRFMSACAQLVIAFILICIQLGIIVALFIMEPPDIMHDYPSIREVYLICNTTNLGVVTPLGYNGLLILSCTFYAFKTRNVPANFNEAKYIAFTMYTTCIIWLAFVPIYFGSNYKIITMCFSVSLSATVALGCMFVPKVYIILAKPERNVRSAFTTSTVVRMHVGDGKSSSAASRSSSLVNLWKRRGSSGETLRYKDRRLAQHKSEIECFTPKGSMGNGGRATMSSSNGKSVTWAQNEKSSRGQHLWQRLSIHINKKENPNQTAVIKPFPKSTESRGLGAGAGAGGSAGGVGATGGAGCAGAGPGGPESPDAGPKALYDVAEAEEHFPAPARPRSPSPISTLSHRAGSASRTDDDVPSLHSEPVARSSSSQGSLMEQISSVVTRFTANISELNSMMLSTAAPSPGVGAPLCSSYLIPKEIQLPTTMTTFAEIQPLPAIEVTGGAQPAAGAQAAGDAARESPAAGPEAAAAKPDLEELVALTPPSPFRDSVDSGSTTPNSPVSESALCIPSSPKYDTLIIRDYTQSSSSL
Data set [3] can be described thus: Clearance in Sprague-Dawley rat at 3 mg/kg, iv and at 10 mg/kg, po. The settings on record: in vivo. Format: ADME, organism-based. Put shortly:
(§1)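 Sprague Dawley rats dosed 3 mg/kg IV (solution in 25 mmol/L phosphate buffer pH 3 with 5% solutol HS15 and 5% pharmasolve) and 10 mg/kg orally (suspension in 1% methylcellulose A400 plus 0.1% antifoam); plasma levels measured over 24 h to derive PK parameters.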

Data set [4] can be described thus: Volume of distribution in Sprague-Dawley rat at 3 mg/kg, iv and at 10 mg/kg, po. Format: ADME, organism-based. The settings on record: in vivo. The method in brief: as §1
Data set [5] deals with Rattus norvegicus. As to the kind of experiment: Ex vivo receptor occupancy of mGluR1 in po dosed fasted Sprague-Dawley rat assessed as ratio of drug level in cerebellum to frontal cortex after 20 mins. In kind it is functional. Put shortly:
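Fasted Sprague Dawley rats dosed orally (0.3–60 mg/kg; vehicle 1% methyl cellulose), then 1 h later given a 30 µg/kg IV bolus of a competing mGluR1 antagonist tracer. Killed 20 min later; cerebellum and frontal cortex levels measured by mass spectrometry. Occupancy by ratio method (cerebellum normalized to cortex), n = 4 per dose (n = 3 at 10 mg/kg).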

Data set [6] in a line: Tmax in Sprague-Dawley rat at 10 mg/kg, po. Format: ADME, organism-based. Set-up: dose 10 mg/kg, route oral. The settings on record: in vivo. The method in brief: as §1
A short description of data set [7]: Oral bioavailability in Sprague-Dawley rat at 10 mg/kg. Format: ADME, organism-based. The following applies: in vivo. Put shortly:
as §1

A short description of data set [8]: Elimination half life in Sprague-Dawley rat at 10 mg/kg, po. The settings on record: in vivo, read-out: beta t1/2 (converted). Also noted: dose 10 mg/kg, route oral. In kind it is ADME, organism-based. The method in brief: as §1
Data set [9] relates to Rattus norvegicus. Description: Analgesic activity in po dosed fasted Harlan Sprague-Dawley rat assessed as inhibition of formalin-induced paw-licking behaviour in late phase administered 1 hr before formalin challenge measured after 11 to 40 mins. In kind it is functional. Put shortly:
(§2)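 Fasted male Sprague Dawley rats dosed orally (1, 3, 10, 30, 60 mg/kg, n = 8 per group) 1 h before intraplantar injection of 50 µl 5% formalin into right hindpaw. Paw-licking events counted 0–5 min (early) and 11–40 min (late); compared with vehicle, p<0.05.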

Data set [10] can be described thus: Cmax in Sprague-Dawley rat at 10 mg/kg, po. In kind it is ADME, organism-based. Also noted: dose 10 mg/kg, route oral. The following applies: in vivo. The method in brief: as §1
Data set [11] can be described thus: AUC (0 to 24 hrs) in Sprague-Dawley rat at 10 mg/kg, po. In kind it is ADME, organism-based. The settings on record: plasma. Set-up: time < 24 hr, dose 10 mg/kg, route oral. Put shortly:
as §1

Data set [12] is described as follows: Elimination half life in Sprague-Dawley rat at 3 mg/kg, iv. In kind it is ADME, organism-based. Also noted: dose 3 mg/kg, route intravenous. The settings on record: in vivo, read-out: beta t1/2 (converted). Put shortly:
as §1

Data set [13] can be described thus: Ratio of drug level in brain to plasma in Sprague-Dawley rat. Format: ADME. The settings on record: read-out: BPR. The method in brief:
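Rats dosed as in the plasma PK study; brain concentration profiles measured alongside plasma and the brain/plasma ratio taken.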

For data set [14], the system named is Rattus norvegicus. Description: Toxicity in fasted Sprague-Dawley rat assessed as deffects in motor impairment at 60 mg/kg, po measured up to 4 hrs by rotorod test. Format: organism-based. Also noted: dose 60 mg/kg, route oral. The following applies: in vivo. Put shortly:
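Fasted male Sprague Dawley rats given 60 mg/kg orally or vehicle (n = 8 per group); time on rotorod recorded at 1, 2, 3 and 4 h post-dose after training to 40 s baseline.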

Data set [15] addresses Metabotropic glutamate receptor 1 (Rattus norvegicus, UniProt P23385). Description: Antagonist activity at rat mGluR1. In kind it is functional.
Data set [16] concerns the target Metabotropic glutamate receptor 4 (Homo sapiens) (UniProt Q14833). As to the kind of experiment: Antagonist activity at mGluR4. Format: functional.
Data set [17] concerns the target Metabotropic glutamate receptor 3 (Homo sapiens) (UniProt Q14832). Description: Antagonist activity at mGluR3. In kind it is functional.
Data set [18] deals with Rattus norvegicus. As to the kind of experiment: Analgesic activity in fasted Harlan Sprague-Dawley rat assessed as inhibition of formalin-induced paw-licking behaviour in late phase at 3 to 60 mg/kg, po administered 1 hr before formalin challenge measured after 11 to 40 mins. In kind it is functional, organism-based. Put shortly:
as §2

Data set [19] has as its target Metabotropic glutamate receptor 7 (Homo sapiens) (UniProt Q14831). Description: Antagonist activity at mGluR7. Format: functional.
Data set [20] has as its target Metabotropic glutamate receptor 8 (Homo sapiens) (UniProt O00222). As to the kind of experiment: Antagonist activity at mGluR8. In kind it is functional.

Active and inactive are the calls of the source. The calls are words filed in the database; no cut-off is given here.

Sequence of Metabotropic glutamate receptor 1 (Homo sapiens, UniProt Q13255) (Q13255 whole entry): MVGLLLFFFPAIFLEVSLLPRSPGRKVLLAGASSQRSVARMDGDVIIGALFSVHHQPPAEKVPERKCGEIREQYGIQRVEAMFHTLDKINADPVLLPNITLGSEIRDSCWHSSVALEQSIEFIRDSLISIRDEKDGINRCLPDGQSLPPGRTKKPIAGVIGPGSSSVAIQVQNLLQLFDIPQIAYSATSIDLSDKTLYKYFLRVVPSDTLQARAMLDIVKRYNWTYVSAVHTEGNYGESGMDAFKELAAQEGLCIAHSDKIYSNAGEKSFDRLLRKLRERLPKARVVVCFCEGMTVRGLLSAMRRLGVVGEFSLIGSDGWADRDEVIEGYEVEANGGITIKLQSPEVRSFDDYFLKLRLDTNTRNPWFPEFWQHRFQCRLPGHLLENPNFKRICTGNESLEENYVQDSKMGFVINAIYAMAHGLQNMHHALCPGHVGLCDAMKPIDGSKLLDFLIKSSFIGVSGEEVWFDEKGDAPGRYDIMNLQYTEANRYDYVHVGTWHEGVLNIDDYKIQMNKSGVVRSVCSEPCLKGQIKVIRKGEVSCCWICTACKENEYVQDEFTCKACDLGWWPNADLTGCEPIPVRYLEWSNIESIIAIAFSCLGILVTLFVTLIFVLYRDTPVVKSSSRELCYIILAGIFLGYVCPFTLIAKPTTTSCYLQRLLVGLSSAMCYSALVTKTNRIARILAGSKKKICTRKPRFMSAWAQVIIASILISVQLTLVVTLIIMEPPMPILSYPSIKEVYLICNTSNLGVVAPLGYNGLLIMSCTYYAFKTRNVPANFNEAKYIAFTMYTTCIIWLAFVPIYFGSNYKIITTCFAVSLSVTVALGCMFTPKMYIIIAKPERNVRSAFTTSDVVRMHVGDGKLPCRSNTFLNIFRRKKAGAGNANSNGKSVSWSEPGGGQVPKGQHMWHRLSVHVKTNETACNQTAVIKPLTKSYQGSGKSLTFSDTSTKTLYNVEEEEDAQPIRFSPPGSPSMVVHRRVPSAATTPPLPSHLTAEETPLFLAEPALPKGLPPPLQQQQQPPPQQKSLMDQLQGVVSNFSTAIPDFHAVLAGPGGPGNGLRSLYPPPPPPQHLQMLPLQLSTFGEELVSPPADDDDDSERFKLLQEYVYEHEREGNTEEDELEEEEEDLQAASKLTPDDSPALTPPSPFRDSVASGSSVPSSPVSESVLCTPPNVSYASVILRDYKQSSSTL
Sequence of Metabotropic glutamate receptor 3 (Homo sapiens) (Q14832 23-879 limits assumed): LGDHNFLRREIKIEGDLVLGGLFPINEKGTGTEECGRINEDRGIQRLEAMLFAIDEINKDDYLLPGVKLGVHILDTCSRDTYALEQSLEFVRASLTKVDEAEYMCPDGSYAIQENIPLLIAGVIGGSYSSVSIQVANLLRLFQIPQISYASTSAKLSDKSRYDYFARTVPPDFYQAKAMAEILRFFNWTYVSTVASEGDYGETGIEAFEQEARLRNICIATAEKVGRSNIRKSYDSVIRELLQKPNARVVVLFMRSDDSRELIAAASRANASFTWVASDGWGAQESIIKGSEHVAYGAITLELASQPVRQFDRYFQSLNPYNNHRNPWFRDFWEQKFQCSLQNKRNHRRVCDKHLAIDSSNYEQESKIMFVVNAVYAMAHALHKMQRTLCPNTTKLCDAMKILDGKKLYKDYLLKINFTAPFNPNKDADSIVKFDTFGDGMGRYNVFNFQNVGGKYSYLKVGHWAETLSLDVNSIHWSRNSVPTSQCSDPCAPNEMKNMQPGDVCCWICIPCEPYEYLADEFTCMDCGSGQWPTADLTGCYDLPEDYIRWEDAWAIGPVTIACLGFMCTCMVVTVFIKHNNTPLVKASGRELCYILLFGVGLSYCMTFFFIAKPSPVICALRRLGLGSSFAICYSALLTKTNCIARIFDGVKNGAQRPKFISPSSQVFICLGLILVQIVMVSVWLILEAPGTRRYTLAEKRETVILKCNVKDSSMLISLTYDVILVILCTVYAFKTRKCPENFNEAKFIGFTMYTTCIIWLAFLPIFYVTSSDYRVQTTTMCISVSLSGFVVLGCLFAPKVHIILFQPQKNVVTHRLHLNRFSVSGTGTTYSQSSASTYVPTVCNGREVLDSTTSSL
Sequence of Metabotropic glutamate receptor 7 (Homo sapiens) (Q14831 whole entry): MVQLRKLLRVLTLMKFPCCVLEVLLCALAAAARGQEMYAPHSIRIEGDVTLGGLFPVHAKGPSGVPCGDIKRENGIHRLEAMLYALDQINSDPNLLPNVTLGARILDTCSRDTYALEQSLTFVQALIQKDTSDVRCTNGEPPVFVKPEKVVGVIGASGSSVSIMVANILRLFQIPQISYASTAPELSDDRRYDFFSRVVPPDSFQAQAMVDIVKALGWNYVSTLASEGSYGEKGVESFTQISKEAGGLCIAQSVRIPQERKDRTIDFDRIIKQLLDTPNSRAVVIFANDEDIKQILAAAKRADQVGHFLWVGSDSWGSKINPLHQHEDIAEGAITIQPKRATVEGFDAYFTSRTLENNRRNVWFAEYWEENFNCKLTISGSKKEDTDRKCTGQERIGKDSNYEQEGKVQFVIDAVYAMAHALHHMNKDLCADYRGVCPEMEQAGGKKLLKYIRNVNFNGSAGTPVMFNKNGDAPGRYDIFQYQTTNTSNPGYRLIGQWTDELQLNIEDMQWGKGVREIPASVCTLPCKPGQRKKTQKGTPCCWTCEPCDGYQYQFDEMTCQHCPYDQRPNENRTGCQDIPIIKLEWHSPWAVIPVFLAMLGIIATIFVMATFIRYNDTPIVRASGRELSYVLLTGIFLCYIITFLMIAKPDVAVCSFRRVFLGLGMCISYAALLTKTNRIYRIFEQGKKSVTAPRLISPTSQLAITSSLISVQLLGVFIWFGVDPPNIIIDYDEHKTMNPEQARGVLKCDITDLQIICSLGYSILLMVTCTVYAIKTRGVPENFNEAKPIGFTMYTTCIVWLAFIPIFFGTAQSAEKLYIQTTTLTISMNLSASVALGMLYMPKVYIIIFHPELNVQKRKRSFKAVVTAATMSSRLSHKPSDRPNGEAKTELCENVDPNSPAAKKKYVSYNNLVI
Sequence of Metabotropic glutamate receptor 4 (Homo sapiens) (Q14833 whole entry): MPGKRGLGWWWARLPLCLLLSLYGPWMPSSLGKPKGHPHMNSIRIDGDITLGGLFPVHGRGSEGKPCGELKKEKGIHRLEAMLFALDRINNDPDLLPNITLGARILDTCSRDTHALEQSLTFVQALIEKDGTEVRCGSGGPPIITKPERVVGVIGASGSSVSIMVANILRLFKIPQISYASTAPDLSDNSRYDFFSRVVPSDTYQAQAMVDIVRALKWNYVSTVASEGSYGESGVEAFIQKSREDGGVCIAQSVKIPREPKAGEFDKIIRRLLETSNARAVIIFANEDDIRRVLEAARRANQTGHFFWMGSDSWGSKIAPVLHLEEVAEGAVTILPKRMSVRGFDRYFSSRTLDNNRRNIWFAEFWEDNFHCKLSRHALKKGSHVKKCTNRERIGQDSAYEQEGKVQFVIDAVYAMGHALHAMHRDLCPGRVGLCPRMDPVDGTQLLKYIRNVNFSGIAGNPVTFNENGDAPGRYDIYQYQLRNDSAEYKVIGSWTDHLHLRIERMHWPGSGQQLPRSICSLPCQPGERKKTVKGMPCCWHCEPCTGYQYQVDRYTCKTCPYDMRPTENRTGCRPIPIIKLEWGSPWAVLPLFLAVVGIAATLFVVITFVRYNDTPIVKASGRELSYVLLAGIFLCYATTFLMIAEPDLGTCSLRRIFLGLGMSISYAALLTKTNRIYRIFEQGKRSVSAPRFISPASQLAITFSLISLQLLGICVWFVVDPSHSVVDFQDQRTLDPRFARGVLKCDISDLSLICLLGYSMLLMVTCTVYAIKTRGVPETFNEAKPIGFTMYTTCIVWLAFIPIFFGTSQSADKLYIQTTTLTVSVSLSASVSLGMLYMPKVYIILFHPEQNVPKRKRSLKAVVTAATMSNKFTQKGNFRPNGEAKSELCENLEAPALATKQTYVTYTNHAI

One may read the IC50 as the point on the concentration scale where inhibition reaches its midpoint. As to `COc1ccc(-c2nsc(NC(=O)[C@H]3C[C@@H]3C)c2C)cc1`, the half-inhibitory concentration (IC50) in data set [1] was found to be 110 nM.

Take `CCOc1ccc(-c2nsc(NC(=O)[C@@H]3C[C@H]3C)c2C)cc1`: the figures for the 50% inhibitory concentration (IC50) in data set [2] and in data set [1] were 19 nM and 92 nM, respectively.

On to `Cc1c(-c2ccc(Cl)c(Cl)c2)nsc1NC(=O)[C@@H]1C[C@H]1C`, for which the IC50 in data set [2] came out at 6650 nM; in data set [1], 39 nM.

For orientation: ED50 means the dose that gives a 50% effect, or the effect in half of the subjects. By Tmax is commonly meant the time from dosing to the highest level. Usually bioavailability stands for the share of a dose that reaches the circulation, judged against a reference dose that is usually intravenous. Lower therefore signals little systemic uptake. As usually defined, the Cmax is the maximum level reached in the sampled fluid or tissue. The term AUC(0-t) denotes exposure summed from dosing to a finite time, without extrapolation to infinity. The compound `COc1ccc(-c2nsc(NC(=O)[C@@H]3C[C@H]3C)c2C)cc1` [listing 1 of 2 here] came in with a clearance in [3] of 35.9 mL/min/kg. Further, the Vd in [4] came out at 1.27 L/kg. Moreover, the values for the half-inhibitory concentration (IC50) in [2], in data set [1] and in [15] were 158 nM, 9 nM and 0.9 nM, respectively. Also, the 50% effective dose (ED50) was 3.7 mg/kg in the data set with Rattus norvegicus [5] and 7 mg/kg in the data set on Rattus norvegicus [9]. Moreover, in data set [6], the Tmax turned out to be 1 h. Further, in data set [7], the bioavailability turned out to be 55.5%. Moreover, the half-life in data set [8] was 1.24 h; in data set [12], 0.41 h. This compound also returned a peak concentration (Cmax) in data set [10] of 1050 ng/mL. The AUC(0-t) at 24 h in [11] came out at 3240 ng·h/mL. Also, the Kp in data set [13] is 0.2. Besides, in the data set with Rattus norvegicus [14], the Activity result is recorded as “Non-toxic”.

On to `Cc1c(-c2ccc(O)cc2)nsc1NC(=O)[C@@H]1C[C@H]1C`, for which the IC50 was over 12500 nM in data set [2] and 138 nM in [1].

For the compound `Cc1c(-c2ccc(F)cc2)nsc1NC(=O)[C@@H]1C[C@H]1C`, the IC50 in [2] was over 12500 nM; in [1], 100 nM.

For `Cc1c(-c2ccc(C(C)(F)F)cc2)nsc1NC(=O)[C@@H]1C[C@H]1C`, the IC50 is over 12500 nM in data set [2] and 67 nM in data set [1].

For the compound `COc1ccc(-c2nsc(NC(=O)[C@@H]3C[C@H]3C)c2C)cc1` (racemic), the concentration for half-maximal inhibition (IC50) in [1] stood at 32 nM.

As to `Cc1c(-c2ccc(Cl)cc2)nsc1NC(=O)[C@@H]1C[C@H]1C`, the results for the half-maximal inhibitory concentration (IC50) in data set [2] and in [1] were 1220 nM and 9 nM, respectively.

`Cc1c(-c2ccccc2)nsc1NC(=O)[C@@H]1C[C@H]1C`: the half-inhibitory concentration (IC50) is over 12500 nM in data set [2] and 65 nM in data set [1].

On to `Cc1c(-c2ccc(Br)cc2)nsc1NC(=O)[C@@H]1C[C@H]1C`, for which the IC50 is 730 nM in data set [2] and 7 nM in data set [1].

Turning to `COc1ccc(-c2nsc(NC(=O)[C@@H]3C[C@H]3C)c2C)cc1` [listing 2 of 2 here], the result in [16], in [17], in data set [19] and in data set [20] was inactive. Besides, in the data set on Rattus norvegicus [18], the outcome was Active. Moreover, the Activity entry in the data set with Rattus norvegicus [9] was “Dose-dependent effect”.

As for `COc1ccc(-c2nsc(NC(=O)[C@@H]3C[C@H]3C)c2C)cc1F`, the half-inhibitory concentration (IC50) in data set [2] is 159 nM; in data set [1], 7 nM.
